Source: ChEMBL document CHEMBL2150851, “Selective nitrile inhibitors to modulate the proteolytic synergism of cathepsins S and F” (J Med Chem, 2012)

Experiments:
Procathepsin L [1] = target: T1, Procathepsin L (Homo sapiens, UniProt P07711); experiment: Inhibition of human cathepsin L using Z-Phe-Arg-pNA as substrate by spectrophotometric analysis; conditions: TDE = time-dependent effect
Summary of the method: (§1)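 Human enzyme activity was followed with a chromogenic or fluorogenic peptide substrate, in duplicate experiments at five or more inhibitor concentrations. Mean steady-state rates were plotted against inhibitor concentration and fitted by nonlinear regression to give IC50. IC50 was then corrected to zero substrate concentration to give Ki. Standard errors of the regression are reported.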
Target sequence in this assay (P07711 114-333 limits assumed): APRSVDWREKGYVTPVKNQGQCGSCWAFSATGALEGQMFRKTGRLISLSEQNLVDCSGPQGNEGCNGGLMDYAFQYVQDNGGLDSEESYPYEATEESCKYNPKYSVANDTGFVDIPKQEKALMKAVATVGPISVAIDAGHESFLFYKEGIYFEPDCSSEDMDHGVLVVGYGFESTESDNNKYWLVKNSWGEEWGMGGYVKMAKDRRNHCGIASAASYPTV

Cathepsin B [2] = target: T2, Cathepsin B (Homo sapiens, UniProt P07858); experiment: Inhibition of human cathepsin B using Z-Arg-Arg-pNA as substrate by spectrophotometric analysis; conditions: TDE = time-dependent effect; summary of the method: as §1
Cathepsin B [3] = target: T2, Cathepsin B; experiment: Inhibition of human cathepsin B using Z-Arg-Arg-pNA as substrate after 80 mins by spectrophotometric analysis
Cathepsin K [4] = target: T3, Cathepsin K (Homo sapiens, UniProt P43235); experiment: Inhibition of human cathepsin K using Z-Leu-Arg-AMC as substrate after 80 mins by fluorimetric analysis
T3 sequence (P43235 whole entry): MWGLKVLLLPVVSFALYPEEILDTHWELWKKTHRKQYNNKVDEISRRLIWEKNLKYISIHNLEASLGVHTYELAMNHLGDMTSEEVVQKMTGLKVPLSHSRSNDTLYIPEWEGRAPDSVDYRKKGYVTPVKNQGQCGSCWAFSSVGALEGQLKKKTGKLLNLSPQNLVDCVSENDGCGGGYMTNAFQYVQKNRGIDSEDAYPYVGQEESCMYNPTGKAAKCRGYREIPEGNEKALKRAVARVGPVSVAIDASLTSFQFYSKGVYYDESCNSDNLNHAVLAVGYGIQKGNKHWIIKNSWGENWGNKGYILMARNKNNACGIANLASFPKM

Cathepsin F [5] = target: T4, Cathepsin F (Homo sapiens, UniProt Q9UBX1); experiment: Inhibition of human recombinant cathepsin F using Z-Phe-Arg-AMC as substrate by fluorimetric analysis; summary of the method: as §1
T4 sequence (Q9UBX1 whole entry): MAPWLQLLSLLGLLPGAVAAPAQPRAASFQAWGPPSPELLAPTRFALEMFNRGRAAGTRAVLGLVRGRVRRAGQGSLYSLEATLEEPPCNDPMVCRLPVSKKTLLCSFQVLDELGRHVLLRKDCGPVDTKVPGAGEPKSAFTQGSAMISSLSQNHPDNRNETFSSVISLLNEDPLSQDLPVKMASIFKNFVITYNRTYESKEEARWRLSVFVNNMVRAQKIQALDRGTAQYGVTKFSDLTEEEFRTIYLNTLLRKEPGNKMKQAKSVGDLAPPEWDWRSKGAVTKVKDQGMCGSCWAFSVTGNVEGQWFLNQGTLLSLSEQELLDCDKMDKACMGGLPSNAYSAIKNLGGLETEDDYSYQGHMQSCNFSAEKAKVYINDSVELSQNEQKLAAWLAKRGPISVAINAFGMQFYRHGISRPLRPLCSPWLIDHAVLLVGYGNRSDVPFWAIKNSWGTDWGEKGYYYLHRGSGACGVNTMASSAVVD

Cathepsin S [6] = target: T5, Cathepsin S (Homo sapiens, UniProt P25774); experiment: Inhibition of human cathepsin S using Z-Phe-Val-Arg-pNA as substrate after 80 mins by spectrophotometric analysis
T5 sequence (P25774 whole entry): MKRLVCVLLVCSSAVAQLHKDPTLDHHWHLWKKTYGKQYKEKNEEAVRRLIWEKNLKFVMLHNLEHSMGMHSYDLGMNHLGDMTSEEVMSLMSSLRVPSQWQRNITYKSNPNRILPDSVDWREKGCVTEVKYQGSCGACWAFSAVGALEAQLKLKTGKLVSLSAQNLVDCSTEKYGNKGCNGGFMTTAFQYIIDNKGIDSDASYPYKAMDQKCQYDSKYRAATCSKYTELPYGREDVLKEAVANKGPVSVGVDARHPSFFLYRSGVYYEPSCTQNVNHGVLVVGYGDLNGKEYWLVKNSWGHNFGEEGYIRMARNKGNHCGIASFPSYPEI

Procathepsin L [7] = target: T1, Procathepsin L; experiment: Inhibition of human cathepsin L using Z-Phe-Arg-pNA as substrate after 80 mins by spectrophotometric analysis
Target sequence in this assay (P07711 whole entry): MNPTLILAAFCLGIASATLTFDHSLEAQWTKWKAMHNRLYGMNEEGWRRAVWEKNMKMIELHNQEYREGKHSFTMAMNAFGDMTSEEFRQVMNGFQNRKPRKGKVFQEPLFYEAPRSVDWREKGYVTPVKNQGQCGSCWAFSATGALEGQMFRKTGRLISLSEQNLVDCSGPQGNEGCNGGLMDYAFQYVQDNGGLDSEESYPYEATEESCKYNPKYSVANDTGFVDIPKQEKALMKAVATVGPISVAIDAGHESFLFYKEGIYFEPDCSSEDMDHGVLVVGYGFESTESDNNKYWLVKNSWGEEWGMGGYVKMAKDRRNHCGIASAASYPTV

[8] = target: T6, Cathepsin K (Homo sapiens) (UniProt P43235); experiment: Inhibition of human cathepsin K using Z-Leu-Arg-AMC as substrate by fluorimetric analysis; conditions: TDE = time-dependent effect; summary of the method: as §1
T6 sequence (whole entry): T3 sequence (P43235 whole entry)

Cathepsin B [9] = target: T2, Cathepsin B; experiment: Inhibition of human cathepsin B using Z-Arg-Arg-pNA as substrate after 10 mins by spectrophotometric analysis
Cathepsin K [10] = target: T3, Cathepsin K; experiment: Inhibition of human cathepsin K using Z-Leu-Arg-AMC as substrate after 10 mins by fluorimetric analysis
Procathepsin L [11] = target: T1, Procathepsin L; experiment: Inhibition of human cathepsin L using Z-Phe-Arg-pNA as substrate after 10 mins by spectrophotometric analysis
Target sequence in this assay (P07711 whole entry): as above

Cathepsin S [12] = target: T5, Cathepsin S; experiment: Inhibition of human cathepsin S using Z-Phe-Val-Arg-pNA as substrate after 10 mins by spectrophotometric analysis
Cathepsin F [13] = target: T4, Cathepsin F; experiment: Inhibition of human recombinant cathepsin F using Z-Phe-Arg-AMC as substrate after 8 min by fluorimetric analysis

SMILES | inhibition (Procathepsin L [1]) | inhibition (Cathepsin B [2]) | Ki (Cathepsin B [3]) [µM] | Ki (Cathepsin K [4]) [µM] | Ki (Cathepsin F [5]) [µM] | Ki (Cathepsin S [6]) [µM] | Ki (Procathepsin L [7]) [µM] | inhibition [8] | Ki (Cathepsin B [9]) [µM] | Ki (Cathepsin K [10]) [µM] | Ki (Procathepsin L [11]) [µM] | Ki (Cathepsin S [12]) [µM] | Ki (Cathepsin F [13]) [µM]
CC(C)CS(=O)(=O)C[C@H](NC(=O)c1ccccc1)C(=O)N(C)N(C)C#N | tde | tde | 0.0058 | 0.00066 | 0.021 | 0.00055 | 0.015 | tde | – | – | – | – | –
CC(C)CS(=O)(=O)C[C@H](NC(=O)c1ccccc1)C(=O)NCC#N | – | – | – | – | – | – | – | – | 24 | > 40 | 37 | 0.033 | > 40
CC(C)CS(=O)(=O)CC(NC(=O)c1ccccc1)C(=O)NCC#N (racemic) | – | – | – | – | – | – | – | – | 40 | > 40 | > 40 | 0.04 | > 40
CC(C)CS(=O)(=O)CC(NC(=O)c1cccs1)C(=O)NCC#N (racemic) | – | – | – | – | – | – | – | – | 24 | > 40 | > 40 | 0.045 | > 40
CC(C)CS(=O)(=O)CC(NC(=O)c1cc(-c2ccccc2)cs1)C(=O)NCC#N (racemic) | – | – | – | – | – | – | – | – | 6.4 | > 4 | > 4 | 0.06 | > 4
CC(C)CS(=O)(=O)CC(NC(=O)c1ccc(-c2cccs2)cc1)C(=O)NCC#N (racemic) | – | – | – | – | – | – | – | – | 3.9 | > 4 | > 4 | 0.2 | > 4
CC(C)CS(=O)(=O)CC(NC(=O)c1cc2ccccc2s1)C(=O)NCC#N (racemic) | – | – | – | – | – | – | – | – | 6.8 | > 4 | > 4 | 0.089 | > 4

Results, then the compound that gave them:

inhibition (Procathepsin L [1]) | inhibition (Cathepsin B [2]) | Ki (Cathepsin B [3]) [µM] | Ki (Cathepsin K [4]) [µM] | Ki (Cathepsin F [5]) [µM] | Ki (Cathepsin S [6]) [µM] | Ki (Procathepsin L [7]) [µM] | inhibition [8] | Ki (Cathepsin B [9]) [µM] | Ki (Cathepsin K [10]) [µM] | Ki (Procathepsin L [11]) [µM] | Ki (Cathepsin S [12]) [µM] | Ki (Cathepsin F [13]) [µM] | SMILES
– | – | – | – | – | – | – | – | 5.1 | > 4 | > 4 | 0.061 | > 4 | CC(C)CS(=O)(=O)CC(NC(=O)c1ccc(-c2ccccc2)s1)C(=O)NCC#N (racemic)
– | – | – | – | – | – | – | – | 5.4 | > 4 | > 4 | 0.061 | > 4 | CC(C)CS(=O)(=O)CC(NC(=O)c1ccc(-c2ccsc2)s1)C(=O)NCC#N (racemic)
– | – | – | – | – | – | – | – | 34 | > 4 | > 4 | 0.076 | > 4 | CC(C)CS(=O)(=O)CC(NC(=O)c1ccc(-c2nnn[nH]2)s1)C(=O)NCC#N (racemic)
– | – | – | – | – | – | – | – | 3.4 | 1.1 | > 4 | 0.094 | 3.2 | CC(C)CS(=O)(=O)CC(NC(=O)c1ccc(-c2cccs2)s1)C(=O)NCC#N (racemic)
– | – | – | – | – | – | – | – | 7.2 | > 4 | > 4 | 0.1 | > 4 | CC(C)CS(=O)(=O)CC(NC(=O)c1cc2ccsc2s1)C(=O)NCC#N (racemic)
